# Mdm2-MdmX inh = inhibitors of human Mdm2-MdmX association, primary screen, cell-based, luminescence, split luciferase, SaOS-2, uHTS | SaOS-2 split-luciferase Mdm2/MdmX complementation | AID 485346, 2010 | actives 3% (n = 330,000) | Protein Mdm4 (Homo sapiens) + E3 ubiquitin-protein ligase Mdm2 (Homo sapiens), … | inhibition, % at 8 µM;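 active means inhibition of at least 50% at 8 µM in the primary screen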
# aSyn 5UTR inh = MLPCN primary screen, SNCA 5' untranslated region; AID 1813, 2009; inhibition, % (tested at 7.5 µM); alpha-synuclein 5'UTR reporter, inhibitor activity; actives 0.82% (n = 300,000); in the data active means inhibition above about 60%; inconclusive means no clear call, values can overlap the other calls;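 further: H4 neuroglioblastoma cells stably carrying SNCA 5'UTR luciferase fusion; 0% = DMSO wells and 100% = positive control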
# CSC inhib = cancer stem cell viability inhibitors, primary screen, luminescence | cancer stem cell-like cells viability | inhibition, % at 7.5 µM | actives 1.1% (n = 300,000) | AID 2717, 2010; in the data active means inhibition above about 75%; inconclusive means no clear call, values can overlap the other calls; tested in HMLE shEcad cells
# SKKanGAS inh = S. pyogenes SKKanGAS growth inhibitors in kanamycin, primary screen, streptokinase expression inhibitor project, SKKanGAS strain, BacTiter-Glo luminescence; 6 h; inhibition, % at 7.5 µM; actives 1.3% (n = 300,000); AID 1662, 2009;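 active means mean replicate score, as percent of positive control median, at least 50; inconclusive means mean below 50 but one replicate at or above 50; inactive means mean and every replicate below 50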;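 further: strain carries kanamycin resistance gene driven by streptokinase promoter and grows in 40 µg/ml kanamycin; loss of luminescence reflects streptokinase promoter inhibition or plain growth inhibition; 0% = median of DMSO wells and 100% = positive control at its reference dose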
# T cruzi repl = inhibitors of intracellular T. cruzi growth, primary screen, luminescence, NIH3T3 host cells; T. cruzi beta-gal in NIH3T3, 90 h; inhibition, % (no concentration beside the values); actives 1.4% (n = 300,000); AID 1885, 2009;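 active means mean inhibition across valid replicates above about 55%, limit read from the data; inconclusive means mean below that limit but half or more replicates reach it; inactive means mean below it, under half of replicates reach it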;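 further: signal also drops with host cell toxicity which is not excluded here; 0% = plate median of DMSO wells and 100% = zero luminescence signal; higher percent means less beta-gal luminescence so fewer parasites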
#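 System: mouse NIH/3T3 fibroblasts infected with β-gal-expressing T. cruzi Tulahuen C4 / Input: NIH/3T3 cells, 5,000 per well / Buffer or medium: Low-serum DMEM with 2% FBS / Probe or stimulus: 5000 reporter trypomastigotes per well / Schedule: ≥90 h infection period, 3 h prior cell attachment / Measured by: GalScreen luminescence, 60 min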
# Mdm2 MdmX conf = Mdm2-MdmX complex disruptors, retested hits, confirmation, luminescence, single concentration. shares compounds with Mdm2-MdmX inh. actives 55% (n = 10,000). Mdm2-MdmX binding, luminescent assay. inhibition, % at 8 µM; in the data active means inhibition above about 40%
# FLuc counter = full-length luciferase signal inhibition, confirmation, counter-screen for Mdm2/MdmX interaction inhibitor project, cell-based, single concentration, SaOS-2 | inhibition, % at 8 µM | actives 77% (n = 6,200) | shares compounds with Mdm2-MdmX inh | SaOS-2 full-length luciferase counterscreen, luminescence;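 active means mean inhibition at 8 µM reaching about 37%, which flags the compound as non-specific, limit read from the data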;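 further: p53-null SaOS-2 cells with luciferase driven by a doxycycline-inducible promoter; compound on cells about two nights before reading with doxycycline added after day one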
# * hit, by the source's call; ? = inconclusive; . = no result shown. Compounds with a hit are over-represented: about 5.4% of the library has one in this group of screens.
SMILES,Mdm2-MdmX inh,aSyn 5UTR inh,CSC inhib,SKKanGAS inh,T cruzi repl,Mdm2 MdmX conf,FLuc counter
Cc1cccc(C)c1NS(=O)(=O)c1ccc(-c2cnc(C3CC3)o2)cc1,82*,103*,.,12,35,53*,93*
CC(=O)NC(=C(Cl)Cl)S(=O)(=O)c1ccccc1,38,-137,16,-2,3,.,.
CCCCC1CCC(C(=O)N(CCCC)c2c(N)n(CCCC)c(=O)[nH]c2=O)CC1 (configuration not stated),99*,6,54,-6,11,28,.
COc1ccc(C(=O)/C=C/c2ccc(O)cc2)c2c1CC(O)C(C)(C)O2 (configuration not stated),45,.,.,.,.,.,.
COCCn1c(C)cc(C(=O)COC(=O)c2ccc(Br)o2)c1C,26,-100,-4,10,5,.,.
CCC(C)Sc1cc(-c2nc3cc(C)ccn3c2NC2CCCCC2)ccc1OC (configuration not stated),84*,.,.,.,.,-12,.
COc1ccc(C(=O)On2c(-c3ccc(Br)cc3)nc3ccccc3c2=O)cc1,54*,-24,40,19,-18,31,.
CSc1nc(SCCN(C)C)c2c3c(sc2n1)COC(C)(C)C3,7,30,-11,0,42,.,.
CCCCN1CC(=O)N2[C@H](c3ccc(OC)cc3)[C@@H]3C(=O)N(CC)C(=O)[C@@H]3[C@]2(C)C1=O,21,18,8,-2,-20,.,.
CC(Oc1ccccc1)C(=O)Nc1nc(-c2ccccn2)cs1 (configuration not stated),74*,.,.,.,.,75*,43*
O=C(Nc1ccccc1NC(=O)c1ccccc1F)c1ccccc1F,-8,8,-10,0,-9,.,.
O=C(Nc1ncc([N+](=O)[O-])s1)c1ccc2c(c1)OCO2,75*,103*,50,17,27,69*,64*
O=C1/C(=C/c2cccc(Cl)c2)SC(=S)N1CCC(=O)N1CCCCC1CCO (configuration not stated),63*,-18,5,6,-24,41*,39*
O=C(N/N=C/c1ccc(O)cc1O)c1ccc(CN2C(=O)c3cccc4cccc2c34)cc1,75*,62*,3,11,54,75*,29
CCOC(=O)C1=C(C)n2c(s/c(=C/c3cccc([N+](=O)[O-])c3)c2=O)=NC1c1ccc(O)c(OC)c1 (configuration not stated),82*,-39,-5,67*,70*,77*,26
CC(=O)/C(C#N)=C1\NC(=O)C(Cc2ccccc2C)S1 (configuration not stated),83*,32,46,11,17,70*,41*
N#Cc1nc(NCC(F)F)nc(Nc2cc(F)cc(F)c2)n1,64*,.,30,.,.,58*,28
COc1cc(C2C(C#N)=C(N)N(c3sc4c(c3C#N)CCCC4)C3=C2C(=O)CC(C)(C)C3)cc(OC)c1OC (configuration not stated),15,1,52,4,44,.,.
COc1ccc(CCN2C(=O)c3[nH]nc(-c4ccccc4O)c3C2c2cccc(Cl)c2)cc1 (configuration not stated),76*,-38,18,71*,28,57*,74*
Cc1cccc(OCC(=O)NCc2ccccc2)c1,9,-9,-4,1,2,.,.
Cc1nnc(N2C(=O)C(=O)/C(=C(/O)c3ccc4c(c3)OCCO4)C2c2ccc([N+](=O)[O-])cc2)s1 (configuration not stated),5,-1,-3,16,-22,.,.
CCS(=O)(=O)Nc1ccc(C2=NN(C(=O)c3ccco3)C(c3ccco3)C2)cc1 (configuration not stated),53*,-60,-6,18,7,74*,56*
Cc1ccc(OCCCCNC2CCCC(C)C2C)c(C)c1 (configuration not stated),56*,-6,54,-4,57*,38,.
Cc1ccc(CN2CC(C(=O)Nc3ncc(C)s3)CC2=O)cc1 (configuration not stated),61*,.,.,.,.,59*,66*
O=C(C1CCCN(c2ncnc3c2nc2n3CCCCC2)C1)N1CCN(c2ccccc2)CC1 (configuration not stated),24,-148,3,0,10,.,.
SMILES,Mdm2-MdmX inh,aSyn 5UTR inh,CSC inhib,SKKanGAS inh,T cruzi repl,Mdm2 MdmX conf,FLuc counter
COc1ccccc1NC(=O)C(=O)NNC(=O)c1ccco1,-4,-17,-1,3,15,.,.
Cc1ccc(NC(=O)Nc2nnc(Cc3ccc(F)cc3)s2)cc1,55*,-30,60,-9,-27,32,.
Cc1cc(C(=O)N2CCN(c3ccc([N+](=O)[O-])cc3)CC2)co1,10,16,-1,12,-7,.,.
CCn1c(CNC(=O)c2cccs2)n[nH]c1=S,-7,13,-13,0,-11,.,.
O=C(/C=C/c1ccccc1)Nc1cccc(C(=O)O)c1,68*,95*,-5,4,-7,64*,20
COc1ccc(NC(=S)NNC(=O)c2nnn(-c3ccccc3)c2C)cc1,-11,10,-10,5,-8,.,.
O=C(N/N=C/c1cccnc1)c1cc(-c2ccc(Br)cc2)nc2ccccc12,52*,.,3,.,.,56*,58*
Oc1[nH]c2ccc(Br)cc2c1N=NC(=S)NCC1CCCO1 (configuration not stated),68*,44,42,81*,60*,53*,48*
COc1cc(C(=O)Oc2c(OC)cc(C(=S)N3CCOCC3)cc2OC)cc(OC)c1OC,18,11,-21,-2,7,.,.

# Bioassay records: PubChem, several laboratories
